Activity calls are given as the source filed them. No cut-off for these calls is given here.
How the values were obtained:
[1] = Half life in human liver microsome by HPLC-MS/MS analysis in presence of 10 uM NADPH; format: ADME; settings: liver microsomes
Outline: (§1)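 Pooled liver microsomes (human, mouse, rat) with NADPH. Substrate added from DMSO to final 0.1, 1.0 or 10 μM, with 0.5% (vol/vol) organic solvent. Incubated at 37°C for up to 60 min. Stopped with 2 volumes of 7:1 methanol-water containing 0.1% TFA and 30 nM internal standard, then centrifuged. Remaining substrate was measured by HPLC-MS/MS, and t1/2 was obtained by one-phase exponential decay fit (t1/2 = 0.693/k).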

Mus musculus [2] = assay: Hepatotoxicity in BALB/c mouse assessed as alkaline phosphatase level in serum at 25 mg/kg/day, po administered for five days (Rvb= 129 U/L); format: toxicity, organism-based; set-up: route oral; settings: in vivo
[3] = Half life in golden Syrian hamster liver microsome by HPLC-MS/MS analysis in presence of 10 uM NADPH; format: ADME, Mesocricetus auratus; settings: liver microsomes
Outline: (§2)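 Pooled liver microsomes with NADPH. Substrate at final 0.1, 1.0 and 10 μM with 0.5% DMSO, incubated up to 60 min at 37°C. Reactions were stopped with 7:1 methanol-water containing 0.1% TFA and 30 nM internal standard. Remaining substrate was measured by HPLC-MS/MS, and t1/2 came from a one-phase exponential decay fit.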

Leishmania donovani [4] = assay: Antileishmanial activity against Leishmania donovani promastigotes in ip dosed BALB/c mouse assessed as inhibition of liver parasitemia; format: functional, organism-based
Outline: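 Murine VL model in L. donovani-infected mice. Compounds were dissolved in water and given i.p. or p.o. once daily for 5 days (4 days for one i.p. regimen). Liver parasitemia was compared with untreated controls by unpaired Student's t test, P ≤ 0.05.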

Leishmania donovani [5] = assay: Antileishmanial activity against […] Leishmania donovani AG83-S infected in mouse J774 macrophage; format: functional, organism-based
[6] = Volume of distribution in Swiss Webster mouse at 1 mg/kg, iv by HPLC-MS/MS analysis; format: ADME, organism-based; set-up: dose 1 mg/kg, route intravenous; settings: in vivo
Outline: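 Male Swiss Webster mice (n = 3 per time point), single dose by oral gavage (sterile water solution) or tail-vein bolus i.v. (water diluted 1:1 with 2× saline, over ~10–20 s); dose volume 5 ml/kg. Terminal blood sampled from 5 min to 72 h postdose; plasma quantified by HPLC-MS/MS (positive-ion SRM). Noncompartmental analysis gave Cmax, Tmax, AUC0-∞, CL, Vss; bioavailability from p.o. versus i.v. exposure.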

Mus musculus [7] = assay: Hepatotoxicity in BALB/c mouse assessed as alkaline phosphatase level in serum at 20 mg/kg/day, iv administered for five days (Rvb= 134 U/L); format: toxicity, organism-based; set-up: route intravenous; settings: in vivo
Mus musculus [8] = assay: Hepatotoxicity in BALB/c mouse assessed as ALT level in serum at 50 mg/kg/day, po administered for five days (Rvb= 36 U/L); format: toxicity, organism-based; set-up: route oral; settings: in vivo
Leishmania donovani [9] = assay: Antileishmanial activity against intracellular Leishmania donovani LV82 amastigotes; format: functional, organism-based
Outline: (§3)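 CD-1 mouse peritoneal macrophages, 5 × 10^4 cells/well in RPMI 1640 + 10% heat-inactivated FBS, adhered overnight. Infected overnight with stationary-phase LV82 promastigotes (5:1 parasite:macrophage), 37°C, 5% CO2. Medium then replaced with compound or vehicle for 72 h at 37°C. Methanol-fixed, Giemsa-stained; % infected macrophages counted at ×1,000. IC50 by four-parameter logistic nonlinear regression.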

Mus musculus [10] = assay: Renal toxicity in BALB/c mouse assessed as blood urea nitrogen level in serum at 25 mg/kg/day, po administered for five days (Rvb= 29 mg/dl); format: organism-based; set-up: route oral; settings: in vivo
Outline: (§4)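 Female BALB/c mice (n = 5 per dose), dosed once daily for 5 consecutive days p.o. (20 ml/kg) or i.v. (10 ml/kg) with compound in sterile water, prepared fresh daily under yellow light. Vehicle controls n = 5 per route. Clinical observations, body weights, serum chemistry and hematology on day 6 before necropsy; histopathology of formalin-fixed tissues. Chemistry analysed by one-way ANOVA with Dunnett's posttest.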

Mus musculus [11] = assay: Hepatotoxicity in BALB/c mouse assessed as ALT level in serum at 25 mg/kg/day, po administered for five days (Rvb= 36 U/L); format: toxicity, organism-based; set-up: route oral; settings: in vivo
Leishmania donovani [12] = assay: Antileishmanial activity against antimony resistant Leishmania donovani MC8-R infected in mouse J774 macrophage; format: functional, organism-based
Mus musculus [13] = assay: Renal toxicity in BALB/c mouse assessed as phosphorus level in serum at 20 mg/kg/day, iv administered for five days (Rvb= 6.1 mg/dl); format: organism-based; set-up: route intravenous; settings: in vivo; outline: as §4
Leishmania major = assay: Antileishmanial activity against intracellular Leishmania major amastigotes; format: functional, organism-based
Mus musculus [14] = assay: Hepatotoxicity in BALB/c mouse assessed as ALT level in serum at 20 mg/kg/day, iv administered for five days (Rvb= 34 U/L); format: toxicity, organism-based; set-up: route intravenous; settings: in vivo
Mus musculus [15] = assay: Hepatotoxicity in BALB/c mouse assessed as AST level in serum at 25 mg/kg/day, po administered for five days (Rvb= 70 U/L); format: toxicity, organism-based; set-up: route oral; settings: in vivo
Mus musculus [16] = assay: Renal toxicity in BALB/c mouse assessed as blood urea nitrogen level in serum at 20 mg/kg/day, iv administered for five days (Rvb= 20 mg/dl); format: organism-based; set-up: route intravenous; settings: in vivo; outline: as §4
[17] = Half life in human liver microsome by HPLC-MS/MS analysis in presence of 1 uM NADPH; format: ADME; settings: liver microsomes; outline: as §2
Mus musculus [18] = assay: Hepatotoxicity in BALB/c mouse assessed as alkaline phosphatase level in serum at 50 mg/kg/day, po administered for five days (Rvb= 129 U/L); format: toxicity, organism-based; set-up: route oral; settings: in vivo
Leishmania donovani [19] = assay: Antileishmanial activity against antimony resistant Leishmania donovani MC4-R infected in mouse J774 macrophage; format: functional, organism-based
[20] = Half life in golden Syrian hamster liver microsomes by HPLC-MS/MS analysis in presence of 0.1 uM NADPH; format: ADME, Mesocricetus auratus, Microsome; outline: as §2
Mus musculus [21] = assay: Renal toxicity in BALB/c mouse assessed as phosphorus level in serum at 5 mg/kg/day, iv administered for five days (Rvb= 6.1 mg/dl); format: organism-based; set-up: route intravenous; settings: in vivo; outline: as §4
Mus musculus [22] = assay: Hepatotoxicity in BALB/c mouse assessed as ALT level in serum at 5 mg/kg/day, iv administered for five days (Rvb= 34 U/L); format: toxicity, organism-based; set-up: route intravenous; settings: in vivo
[23] = Cmax in Swiss Webster mouse at 1 mg/kg, iv by HPLC-MS/MS analysis; format: ADME, organism-based; set-up: dose 1 mg/kg, route intravenous; settings: in vivo
Outline: (§5)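 Male Swiss Webster mice, n = 3 per time point. For i.v., the compound was dissolved in sterile water, diluted 1:1 with 2× saline, and given as a tail-vein bolus over ~10–20 s. For p.o., it was given by gavage in sterile water. Dose volume was 5 ml/kg. Terminal plasma was taken from 5 min to 72 h and measured by HPLC-MS/MS (calibration 2.5–10,000 nM). Parameters came from noncompartmental analysis.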

Mus musculus [24] = assay: Hepatotoxicity in BALB/c mouse assessed as AST level in serum at 5 mg/kg/day, iv administered for five days (Rvb= 65 U/L); format: toxicity, organism-based; set-up: route intravenous; settings: in vivo
[25] = Clearance in Swiss Webster mouse at 1 mg/kg, iv by HPLC-MS/MS analysis; format: ADME, organism-based; set-up: dose 1 mg/kg, route intravenous; settings: in vivo; outline: as §5
Leishmania donovani [26] = assay: Antileishmanial activity against intracellular Leishmania donovani LV82 amastigotes infected in CD-1 mouse peritoneal macrophage; format: functional, organism-based; outline: as §3
Mus musculus [27] = assay: Hepatotoxicity in BALB/c mouse assessed as phosphorus level in serum at 25 mg/kg/day, po administered for five days (Rvb= 5.3 mg/dl); format: toxicity, organism-based; set-up: route oral; settings: in vivo
[28] = Half life in rat liver microsome by HPLC-MS/MS analysis in presence of 1 uM NADPH; format: ADME; settings: liver microsomes; outline: as §1

CC(C)Oc1cc(NC(=N)c2ccccn2)ccc1-c1ccc(-c2ccc(NC(=N)c3ccccn3)cc2OC(C)C)o1
half-life [1]: > 120 min | Activity (Mus musculus [2]): 126 U/L | half-life [3]: > 120 min | Activity (Leishmania donovani [4]): Active | IC50 (Leishmania donovani [5]): 90 nM | Vd [6]: 14 L/kg | Activity (Mus musculus [7]): 104 U/L | Activity (Mus musculus [8]): 45 U/L | IC50 (Leishmania donovani [9]): 36 nM | Activity (Mus musculus [10]): 27 mg/dL | Activity (Mus musculus [11]): 44 U/L | IC50 (Leishmania donovani [12]): 64 nM | Activity (Mus musculus [13]): 6.5 mg/dL | IC50 (Leishmania major): 14 nM | Activity (Mus musculus [14]): 50 U/L | Activity (Mus musculus [15]): 75 U/L | Activity (Mus musculus [16]): 26 mg/dL | half-life [17]: > 120 min | Activity (Mus musculus [18]): 123 U/L | IC50 (Leishmania donovani [19]): 76 nM | half-life [20]: 39 min | Activity (Mus musculus [21]): 7 mg/dL | Activity (Mus musculus [22]): 36 U/L | Cmax [23]: 1090 nM | Activity (Mus musculus [24]): 76 U/L | clearance [25]: 9.9 mL/min/kg | IC50 (Leishmania donovani [26]): 2.8 µM | Activity (Mus musculus [27]): 7 mg/dL | half-life [28]: > 120 min

CCOc1cc(NC(=N)c2ccccn2)ccc1-c1ccc(-c2ccc(NC(=N)c3ccccn3)cc2OCC)o1
half-life [1]: > 120 min | Activity (Mus musculus [2]): 136 U/L | half-life [3]: > 120 min | Activity (Leishmania donovani [4]): Active | IC50 (Leishmania donovani [5]): 130 nM | Vd [6]: 36 L/kg | Activity (Mus musculus [7]): 107 U/L | Activity (Mus musculus [8]): 34 U/L | IC50 (Leishmania donovani [9]): 18 nM | Activity (Mus musculus [10]): 29 mg/dL | Activity (Mus musculus [11]): 31 U/L | IC50 (Leishmania donovani [12]): 160 nM | Activity (Mus musculus [13]): 7.3 mg/dL | IC50 (Leishmania major): 26 nM | Activity (Mus musculus [14]): 57 U/L | Activity (Mus musculus [15]): 67 U/L | Activity (Mus musculus [16]): 27 mg/dL | half-life [17]: > 120 min | Activity (Mus musculus [18]): 130 U/L | IC50 (Leishmania donovani [19]): 150 nM | half-life [20]: 75 min | Activity (Mus musculus [21]): 7.1 mg/dL | Activity (Mus musculus [22]): 43 U/L | Cmax [23]: 370 nM | Activity (Mus musculus [24]): 80 U/L | clearance [25]: 45 mL/min/kg | IC50 (Leishmania donovani [26]): 4.5 µM | Activity (Mus musculus [27]): 6.9 mg/dL | half-life [28]: > 120 min
